Reference: ChEMBL document CHEMBL3808313, “Comparing the efficacy of photodynamic and sonodynamic therapy in non-melanoma and melanoma skin cancer” (Bioorg Med Chem, 2016)
Calls of active or inactive are those of the source. No cut-off for these calls is given here.

Columns and labels:
A-431 [1] = assay: Cytotoxicity against human A431 cells assessed as reduction in cell viability at 1 uM preincubated for 4 hrs followed by 90 J/cm'-2 ultrasound irradiation measured after 24 hrs by MTT assay; assay type: functional, cell-based
Outline: (§1)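 A431 squamous carcinoma cells were seeded and incubated with ALA (1 or 2 μM) for 4 h. They were then exposed to either red light (630 nm ± 15 nm) or ultrasound. Viability was read by MTT assay 24 h after treatment.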

A-431 [2] = assay: Cytotoxicity against human A431 cells assessed as reduction in cell viability at 2 uM preincubated for 4 hrs followed by 5 J/cm'-2 red light irradiation measured after 24 hrs by MTT assay relative to control; assay type: functional; details: A-431, light or radiation study; outline: as §1
A-431 [3] = assay: Cytotoxicity against human A431 cells assessed as reduction in cell viability at 1 uM preincubated for 4 hrs followed by 5 J/cm'-2 red light irradiation measured after 24 hrs by MTT assay; assay type: functional, cell-based; outline: as §1
A-431 [4] = assay: Cytotoxicity against human A431 cells assessed as reduction in cell viability at 2 uM preincubated for 4 hrs followed by 90 J/cm'-2 ultrasound irradiation measured after 24 hrs by MTT assay relative to control; assay type: functional; details: A-431, light or radiation study; outline: as §1
A-431 [5] = assay: Antitumor activity against human A431 cells ectopically xenografted in topically dosed SCID mouse assessed as tumor growth treated for 4 hrs via Metvix cream measured on day 7 post dosing relative to control; assay type: functional
A-431 [6] = assay: Antitumor activity against human A431 cells ectopically xenografted in topically dosed SCID mouse assessed as tumor growth pretreated for 4 hrs via Metvix cream followed by 220 J/cm'-2 ultrasound irradiation measured on day 7 post dosing relative to control; assay type: functional
Mus musculus [7] = assay: Toxicity in topically dosed SCID mouse xenografted ectopically with human A431 cells assessed as reduction in body weight pretreated for 4 hrs via Metvix cream followed by 220 J/cm'-2 ultrasound irradiation measured on day 7 post dosing; assay type: organism-based, A-431; details: in vivo, topical_or_ocular
A-431 [8] = assay: Antitumor activity against human A431 cells ectopically xenografted in topically dosed SCID mouse assessed as tumor growth pretreated for 4 hrs via Metvix cream followed by 40 J/cm'-2 red light irradiation measured on day 7 post dosing relative to control; assay type: functional
Mus musculus [9] = assay: Toxicity in topically dosed SCID mouse xenografted ectopically with human A431 cells assessed as reduction in body weight pretreated for 4 hrs via Metvix cream followed by 40 J/cm'-2 red light irradiation measured on day 7 post dosing; assay type: organism-based, A-431; details: in vivo, topical_or_ocular
HeLa [10] = assay: Cytotoxicity against human HeLa cells assessed as reduction in cell viability at 0.5 uM preincubated for 3 hrs followed by 45 J/cm'-2 ultrasound irradiation for 30 sec measured after 24 hrs by MTT assay relative to control; assay type: functional; details: light or radiation study
[11] = Antitumor activity against mouse B16-F10-luc2 cells ectopically xenografted in nude mouse assessed as tumor growth at 100 uM pretreated with compound followed by ultrasound irradiation measured on day 4 post dosing relative to control; assay type: functional
HeLa [12] = assay: Cytotoxicity against human HeLa cells assessed as reduction in cell viability at 0.5 uM preincubated for 3 hrs followed by 22.8 J/cm'-2 white light irradiation for 60 sec measured after 24 hrs by MTT assay relative to control; assay type: functional; details: light or radiation study
[13] = Cytotoxicity against mouse B16-F10-luc2 cells assessed as reduction in cell viability at 0.5 uM preincubated for 3 hrs followed by 45 J/cm'-2 ultrasound irradiation for 30 sec measured after 24 hrs by MTT assay relative to control; assay type: functional; details: B16-F10-luc2, light or radiation study
[14] = Cytotoxicity against mouse B16-F10-luc2 cells assessed as reduction in cell viability at 0.5 uM preincubated for 3 hrs followed by 90 J/cm'-2 ultrasound irradiation for 60 sec measured after 24 hrs by MTT assay relative to control; assay type: functional; details: B16-F10-luc2, light or radiation study
[15] = Cytotoxicity against mouse B16-F10-luc2 cells assessed as reduction in cell viability at 0.5 uM preincubated for 3 hrs followed by 22.8 J/cm'-2 white light irradiation for 60 sec measured after 24 hrs by MTT assay relative to control; assay type: functional; details: B16-F10-luc2, light or radiation study
[16] = Induction of ROS generation in EtOH/H2O solution assessed as reduction in DPBF absorbance at 0.5 uM preincubated with compound followed by white light irradiation for 30 mins by UV-visible spectrometric analysis relative to control; assay type: physicochemical; set-up: scale not given: the % may be the effect or the level left; details: 0.5 h
HeLa [17] = assay: Cytotoxicity against human HeLa cells assessed as reduction in cell viability at 0.5 uM preincubated for 3 hrs followed by 90 J/cm'-2 ultrasound irradiation for 60 sec measured after 24 hrs by MTT assay relative to control; assay type: functional; details: light or radiation study
[18] = Cytotoxicity against mouse RIF1 cells assessed as reduction in cell viability at 0.5 uM preincubated for 3 hrs followed by 45 J/cm'-2 ultrasound irradiation for 30 sec measured after 24 hrs by MTT assay relative to control; assay type: functional; details: RIF-1, light or radiation study
[19] = Cytotoxicity against mouse RIF1 cells assessed as reduction in cell viability at 0.5 uM preincubated for 3 hrs followed by 90 J/cm'-2 ultrasound irradiation for 60 sec measured after 24 hrs by MTT assay relative to control; assay type: functional; details: RIF-1, light or radiation study
[20] = Cytotoxicity against mouse RIF1 cells assessed as reduction in cell viability at 0.5 uM preincubated for 3 hrs followed by 11.4 J/cm'-2 white light irradiation for 30 sec measured after 24 hrs by MTT assay relative to control; assay type: functional; details: RIF-1, light or radiation study
RIF-1 [21] = assay: Cytotoxicity against mouse RIF1 cells assessed as reduction in cell viability at 0.5 uM preincubated for 3 hrs followed by white light irradiation through 3.4 to 6.8 mm guinea pig skin barrier by MTT assay; assay type: functional, cell-based
RIF-1 [22] = assay: Cytotoxicity against mouse RIF1 cells assessed as reduction in cell viability at 0.5 uM preincubated for 3 hrs followed by ultrsound irradiation through 3.4 to 6.8 mm guinea pig skin barrier by MTT assay; assay type: functional, cell-based
Mus musculus [23] = assay: Toxicity in nude mouse xenografted ectopically with mouse B16-F10-Luc2 cells assessed as reduction in body weight at 100 uM pretreated with compound followed by white light irradiation measured up to 6 days post dosing relative to control; assay type: organism-based; details: in vivo
[24] = Cytotoxicity against mouse RIF1 cells assessed as reduction in cell viability at 0.5 uM preincubated for 3 hrs followed by 22.8 J/cm'-2 white light irradiation for 60 sec measured after 24 hrs by MTT assay relative to control; assay type: functional; details: RIF-1, light or radiation study
[25] = Induction of ROS generation in EtOH/H2O solution assessed as reduction in DPBF absorbance at 0.5 uM preincubated with compound followed by ultrasound irradiation for 30 mins by UV-visible spectrometric analysis relative to control; assay type: physicochemical; set-up: scale not given: the % may be the effect or the level left; details: 0.5 h
Mus musculus [26] = assay: Toxicity in nude mouse xenografted ectopically with mouse B16-F10-Luc2 cells assessed as reduction in body weight at 100 uM pretreated with compound followed by ultrasound irradiation measured up to 6 days post dosing relative to control; assay type: organism-based; details: in vivo
[27] = Cytotoxicity against mouse B16-F10-luc2 cells assessed as reduction in cell viability at 0.5 uM preincubated for 3 hrs followed by 11.4 J/cm'-2 white light irradiation for 30 sec measured after 24 hrs by MTT assay relative to control; assay type: functional; details: B16-F10-luc2, light or radiation study
HeLa [28] = assay: Cytotoxicity against human HeLa cells assessed as reduction in cell viability at 0.5 uM preincubated for 3 hrs followed by 11.4 J/cm'-2 white light irradiation for 30 sec measured after 24 hrs by MTT assay relative to control; assay type: functional; details: light or radiation study
[29] = Antitumor activity against mouse B16-F10-luc2 cells ectopically xenografted in nude mouse assessed as tumor growth at 100 uM pretreated with compound followed by white light irradiation measured on day 4 post dosing relative to control; assay type: functional
[30] = Antitumor activity against mouse B16-F10-luc2 cells ectopically xenografted in nude mouse assessed as tumor growth at 100 uM pretreated with compound followed by ultrasound irradiation measured up to 6 days post dosing relative to control; assay type: functional

Q: For NCC(=O)CCC(=O)O [AMINOLEVULINIC ACID], which inhibition (A-431 [1]) is on record?
A: The inhibition was “Active”.

Q: And the inhibition at 2 µM (A-431 [2])?
A: Its inhibition at 2 µM is 43%.

Q: And the inhibition (A-431 [3])?
A: Its inhibition is “Active”.

Q: And the inhibition at 2 µM (A-431 [4])?
A: Its inhibition at 2 µM is 31%.

Q: What does the source list for COC(=O)CCC(=O)CN [METHYL AMINOLEVULINATE]?
A: Activity (A-431 [5]): 90%; Activity (A-431 [6]): 11%; Activity (Mus musculus [7]): Non-toxic; Activity (A-431 [8]): 22%; Activity (Mus musculus [9]): Non-toxic

Q: What does the source list for O=C([O-])c1c(Cl)c(Cl)c(Cl)c(Cl)c1-c1c2cc(I)c(=O)c(I)c-2oc2c(I)c([O-])c(I)cc12.[Na+].[Na+] [ROSE BENGAL SODIUM]?
A: inhibition at 0.5 µM (HeLa [10]): 50%; Activity [11]: 120%; inhibition at 0.5 µM (HeLa [12]): 50%; inhibition at 0.5 µM [13]: 25%; inhibition at 0.5 µM [14]: 40%; inhibition at 0.5 µM [15]: 18%; Activity [16]: Active; inhibition at 0.5 µM (HeLa [17]): 50%; inhibition at 0.5 µM [18]: 50%; inhibition at 0.5 µM [19]: 50%; inhibition at 0.5 µM [20]: 50%; inhibition (RIF-1 [21]): inactive; inhibition (RIF-1 [22]): Active; Activity (Mus musculus [23]): Non-toxic; inhibition at 0.5 µM [24]: 50%; Activity [25]: Active; Activity (Mus musculus [26]): Non-toxic; inhibition at 0.5 µM [27]: 7%; inhibition at 0.5 µM (HeLa [28]): 50%; Activity [29]: 400%; Activity [30]: 400%

Q: Which Activity [16] does the source give for C=CC1=C(C)c2cc3[nH]c(cc4nc(cc5[nH]c(cc1n2)c(C)c5CCC(=O)O)C(CCC(=O)O)=C4C)c(C)c3C=C [PROTOPORPHYRIN] here?
A: Its Activity is 60%.

Q: And the Activity [25]?
A: The Activity was 17%.
